Common to all, as to format: functional, cell-based
Experiment [1] addresses T1, Adenosine receptor A1 (Homo sapiens) (UniProt P30542).
T1 sequence (whole entry): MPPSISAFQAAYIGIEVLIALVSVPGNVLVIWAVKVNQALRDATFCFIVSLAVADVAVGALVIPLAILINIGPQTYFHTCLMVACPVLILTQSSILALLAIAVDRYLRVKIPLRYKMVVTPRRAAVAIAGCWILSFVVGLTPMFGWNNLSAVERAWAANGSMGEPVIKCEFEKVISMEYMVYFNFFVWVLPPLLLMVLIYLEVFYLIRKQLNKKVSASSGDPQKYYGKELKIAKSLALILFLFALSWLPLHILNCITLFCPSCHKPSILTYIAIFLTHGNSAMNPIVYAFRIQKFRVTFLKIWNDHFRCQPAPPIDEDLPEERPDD
The experiment can be described thus: Percent change in cAMP content of CHO (Chinese hamster ovary) cells expressing human Adenosine A1 receptor at 10 uM. In short, it runs like this: (§1)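 CHO cells stably expressing human A1 receptor (~8000 fmol/mg protein) were grown in Ham's F-12 with 10% FBS and G-418 for 48 h to confluence. HCl (50 mM final) stopped the reaction, and cAMP was measured by radioimmunoassay. Values are % change versus no-compound control, mean ± SEM of six experiments.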

Experiment [2] has as its target T1, Adenosine receptor A1 (Homo sapiens). Nature of the experiment: Percent change in cAMP content of CHO (Chinese hamster ovary) cells expressing human Adenosine A1 receptor at 0.1 uM. In short, it runs like this: as §1
Experiment [3] has the same target. Nature of the experiment: Percent change in cAMP content of CHO (Chinese hamster ovary) cells expressing human Adenosine A1 receptor at 0.01 uM. A digest of the protocol:
as §1

For experiment [4] the target is unchanged. The experiment can be described thus: Percent change in cAMP content of CHO (Chinese hamster ovary) cells expressing human Adenosine A1 receptor at 1 uM. A digest of the protocol:
as §1

Each structure is given as a SMILES string.

For the compound `Cc1ccc(C(=O)c2c(N)sc3c2CCN(Cc2ccccc2)C3)c2ccccc12`, the Change in experiment [1] was -34%; in experiment [2] it was -7%; in experiment [3], -0%; in experiment [4] it was -13%.

Consider `Cc1ccc(C(=O)c2c(N)sc3c2CCC3)c2ccccc12`, for which the Change in experiment [1] was -48%; in experiment [2] it was 4%; in experiment [3], 9%; in experiment [4] it was -17%.

With `Cc1sc(N)c(C(=O)c2ccc(I)c3ccccc23)c1C`, the Change in experiment [1] was -63%; in experiment [2] it was -3%; in experiment [3] it was -5%; in experiment [4] it was -19%.

For the compound `Cc1cc(C(=O)c2c(N)sc3c2CCC3)cc2ccc(Cl)cc12`, the Change in experiment [1] was -17%; in experiment [2] it was -14%; in experiment [3], 4%; in experiment [4], -6%.

For `Nc1sc2c(c1C(=O)c1ccc3ccccc3c1)CCN(Cc1ccc(F)cc1)C2`, the Change is -8% in experiment [1], -9% in experiment [2], -11% in experiment [3] and -2% in experiment [4].

With `COc1ccc(C(=O)c2c(N)sc3c2CCN(Cc2ccccc2)C3)c2ccccc12`, the Change is -12% in experiment [1], 11% in experiment [2], -0% in experiment [3] and 3% in experiment [4].

On to `Nc1sc2c(c1C(=O)c1ccc3c(c1)Cc1ccccc1-3)CCCC2`, for which the Change in experiment [1] came out at 3%; in experiment [2] it was 6%; in experiment [3], 7%; in experiment [4], 7%.

Consider `COc1ccc(C(=O)c2c(N)sc3c2CCCC3)c2ccccc12`, for which the Change in experiment [1] is -17%; in experiment [2] it was 5%; in experiment [3], 5%; in experiment [4], -3%.

As to `Cc1sc(N)c(C(=O)c2ccc(C)c3ccccc23)c1C`, the Change was -51% in experiment [1], -8% in experiment [2], -5% in experiment [3] and -32% in experiment [4].

For `Cc1sc(N)c(C(=O)c2ccc(Cl)c3ccccc23)c1C`, the Change in experiment [1] is -56%; in experiment [2], -18%; in experiment [3] it was 12%; in experiment [4], -47%.

On to `Nc1sc2c(c1C(=O)c1ccc3c(c1)Cc1ccccc1-3)CCN(Cc1ccccc1)C2`, for which the Change was -1% in experiment [1], -7% in experiment [2], 4% in experiment [3] and 8% in experiment [4].

Regarding `Cc1cc(C(=O)c2c(N)sc3c2CCCC3)cc2ccccc12`, the Change in experiment [1] is -20%; in experiment [2], -9%; in experiment [3] it was -7%; in experiment [4], -8%.

Turning to `Nc1sc2c(c1C(=O)c1ccc3c(c1)Cc1ccccc1-3)CCC2`, the Change was -9% in experiment [1], -15% in experiment [2], -3% in experiment [3] and -6% in experiment [4].

With `Nc1sc2c(c1C(=O)c1ccc(Cl)c3ccccc13)CCN(Cc1ccccc1)C2`, the Change is -21% in experiment [1], -1% in experiment [2], 3% in experiment [3] and -7% in experiment [4].

As to `Nc1sc2c(c1C(=O)c1cccc3ccccc13)CCN(Cc1ccccc1)C2`, the Change in experiment [1] was 19%; in experiment [2], -7%; in experiment [3], -21%; in experiment [4] it was -25%.

For the compound `COc1ccc(CN2CCc3c(sc(N)c3C(=O)c3ccc4ccccc4c3)C2)c(OC)c1OC`, the Change was 5% in experiment [1], -1% in experiment [2], -3% in experiment [3] and -10% in experiment [4].

With `Nc1sc2c(c1C(=O)c1ccc(Br)c3ccccc13)CCN(Cc1ccccc1)C2`, the Change was -42% in experiment [1], -5% in experiment [2], 18% in experiment [3] and -12% in experiment [4].

Take `Cc1sc(N)c(C(=O)c2ccc(Br)c3ccccc23)c1C`: the Change in experiment [1] was -60%; in experiment [2], -1%; in experiment [3], -8%; in experiment [4] it was -2%.

In the case of `Cc1sc(N)c(C(=O)c2cc(C)c3ccccc3c2)c1C`, the Change was -22% in experiment [1], -3% in experiment [2], 4% in experiment [3] and -9% in experiment [4].

For the compound `Nc1sc2c(c1C(=O)c1cccc3ccccc13)CCC(Cc1ccccc1)C2` (configuration not stated), the Change in experiment [1] was -21%; in experiment [2], -7%; in experiment [3], -8%; in experiment [4], -14%.

Turning to `Nc1sc2c(c1C(=O)c1ccc(I)c3ccccc13)CCN(Cc1ccccc1)C2`, the Change was -13% in experiment [1], 1% in experiment [2], -6% in experiment [3] and -6% in experiment [4].

For the compound `COc1ccc(C(=O)c2c(N)sc(C)c2C)c2ccccc12`, the Change is -38% in experiment [1], 3% in experiment [2], 9% in experiment [3] and -5% in experiment [4].

For `Cc1sc(N)c(C(=O)c2ccc3c(c2)Cc2ccccc2-3)c1C`, the Change was -19% in experiment [1], -17% in experiment [2], -4% in experiment [3] and -10% in experiment [4].

`Nc1sc2c(c1C(=O)c1ccc3ccccc3c1)CCN(Cc1ccc(Cl)cc1)C2`: the Change in experiment [1] is -6%; in experiment [2] it was -8%; in experiment [3], -6%; in experiment [4], -21%.

Consider `Nc1sc2c(c1C(=O)c1ccc3ccccc3c1)CCN(Cc1ccccc1Cl)C2`, for which the Change was -17% in experiment [1], -20% in experiment [2], -10% in experiment [3] and -10% in experiment [4].

Turning to `Cc1cc(C(=O)c2c(N)sc3c2CCCC3)cc2ccc(Cl)cc12`, the Change was -13% in experiment [1], 1% in experiment [2], -0% in experiment [3] and -11% in experiment [4].

With `Nc1sc2c(c1C(=O)c1ccc3ccccc3c1)CCC(c1ccccc1)C2` (configuration not stated), the Change in experiment [1] is 33%; in experiment [2], 5%; in experiment [3], -8%; in experiment [4], 31%.

Consider `Nc1sc2c(c1C(=O)c1ccc3ccccc3c1)CCN(Cc1ccc([N+](=O)[O-])cc1)C2`, for which the Change in experiment [1] came out at 26%; in experiment [2] it was 12%; in experiment [3], 8%; in experiment [4] it was 26%.

For the compound `Nc1sc2c(c1C(=O)c1ccc3ccccc3c1)CCN(Cc1cccnc1)C2`, the Change in experiment [1] was 56%; in experiment [2], -12%; in experiment [3], -8%; in experiment [4] it was 41%.

On to `Cc1cc(C(=O)c2c(N)sc3c2CCN(Cc2ccccc2)C3)cc2ccccc12`, for which the Change is -16% in experiment [1], 2% in experiment [2], -0% in experiment [3] and -0% in experiment [4].

With `Cc1ccc(C(=O)c2c(N)sc3c2CCCC3)c2ccccc12`, the Change in experiment [1] is -45%; in experiment [2], 13%; in experiment [3], 17%; in experiment [4] it was -21%.

In the case of `Nc1sc2c(c1C(=O)c1ccc3ccccc3c1)CCN(Cc1cccc(Cl)c1)C2`, the Change was -3% in experiment [1], -12% in experiment [2], 9% in experiment [3] and 7% in experiment [4].

For `COc1ccc(C2SCc3c(sc(N)c3C(=O)c3cccc4ccccc34)S2)cc1` (configuration not stated), the Change was 6% in experiment [1], 16% in experiment [2], 18% in experiment [3] and 4% in experiment [4].

Source of the values: ChEMBL document CHEMBL1145774, “Synthesis and biological effects of novel 2-amino-3-naphthoylthiophenes as allosteric enhancers of the A1 adenosine receptor” (J Med Chem, 2003).
